TRPC6 activator = activators of mouse TRPC6 channel; Q61143; HEK293-TRPC6 membrane potential dye fluorescence; active compounds read high; B-score at 10 µM; 310,000 tested, 0.13% active; AID 2550;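 active = B-score of the integrated fluorescence ratio above library mean plus 3 SD, and starting fluorescence ratio within library mean plus 5 SD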;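 also: higher score means more depolarization so channel activation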
TRPC4 potent = allosteric potentiators of mouse TRPC4 channel; Q9QUQ5; HEK293 TRPC4beta/mu-opioid, DAMGO EC20, Fluo-4 Ca2+ flux; active compounds read high; B-score at 10 µM; 310,000 tested, 0.42% active; AID 2227;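 active = B-score of calcium response area above 5 SD of library B-scores, with initial fluorescence ratio within 5 SD of library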
TRPC4 inh = TRPC4 (mouse) channel inhibition; HEK293 TRPC4beta/mu-opioid, DAMGO-evoked Fluo4 calcium flux; active compounds read low; B-score at 10 µM; 300,000 tested, 0.39% active;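 active = B-score over 3 SD under the library average, no early fluorescence shift, positive overall ratio signal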
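Assay system – HEK293 line stably carrying TRPC4beta and mu-opioid receptor · Doses – single dose · Detection – Fluo4 calcium-dye fluorescence, kinetic read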
TRPC6 inhibitor = inhibitors of mouse TRPC6 channel | HEK293-TRPC6, membrane potential dye, ACh-evoked depolarization; active compounds read low | B-score at 10 µM | 310,000 tested, 1.1% active;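 active = B-score under library mean minus 3 SD, initial fluorescence not abnormally high, positive integrated signal ratio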;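 also: B-score derived from integrated fluorescence ratio over the kinetic read; more negative B-score means stronger inhibition of depolarization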
TRPC4 act = TRPC4 (mouse) channel activation; Q9QUQ5; HEK293 TRPC4beta/mu-opioid, Fluo4 calcium fluorescence; active compounds read high; B-score at 10 µM; 310,000 tested, 0.49% active;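 active = B-score above 5 SD of library B-scores, and initial fluorescence ratio not above library mean plus 5 SD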;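 also: positive B-score marks a calcium rise read as TRPC4 activation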
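system = HEK293 cells stably co-expressing mouse TRPC4beta and mu-opioid receptor | schedule = Fluo4 dye loading 45 min at room temperature, 110 s recording | measure = B-scored integrated calcium fluorescence ratio | signal = Fluo4 calcium-sensitive dye fluorescence, kinetic, 1 Hz baseline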
Kir21 block = inhibitors of mouse Kir2.1 inward-rectifier potassium channel | P35561 | HEK293-Kir2.1, FluxOR thallium flux fluorescence; active compounds read low | B-score at 10 µM | 310,000 tested, 0.85% active;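 active = fluorescence ratio B-score at or below minus 3 SD of library scores, with starting-brightness B-score within 2 SD, cut at about -4.2 in these data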;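 also: channel flux triggered by added potassium and thallium sulfate stimulus; B-score of peak minus minimum fluorescence over baseline after thallium stimulus; more negative B-score means stronger Kir2.1 block with less thallium influx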
Target sequence (P35561 whole entry, looked up): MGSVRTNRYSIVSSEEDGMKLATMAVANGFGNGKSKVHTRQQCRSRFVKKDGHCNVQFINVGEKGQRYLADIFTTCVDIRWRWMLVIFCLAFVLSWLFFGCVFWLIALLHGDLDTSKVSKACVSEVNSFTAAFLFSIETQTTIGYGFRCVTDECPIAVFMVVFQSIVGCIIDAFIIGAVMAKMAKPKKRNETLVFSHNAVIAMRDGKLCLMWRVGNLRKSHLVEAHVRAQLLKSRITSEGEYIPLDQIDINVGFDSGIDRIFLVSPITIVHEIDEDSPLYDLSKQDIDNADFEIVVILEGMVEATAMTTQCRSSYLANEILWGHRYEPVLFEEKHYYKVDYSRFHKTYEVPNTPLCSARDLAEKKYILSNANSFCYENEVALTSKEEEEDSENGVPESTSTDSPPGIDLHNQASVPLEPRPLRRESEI
Of the large screens only hits and unclear results are named; the others gave an inactive call. This is a sample that favours compounds with a hit; in the whole collection about 2.9% have one here.

Cc1ccc(-c2nc3cnccn3c2Nc2ccc3c(c2)OCO3)cc1	TRPC6 inhibitor -5.7
Clc1ccccc1CNCC1CCCO1 (configuration not stated)	none
O=C(Nc1nc2ccccc2n1CCN1CCCCC1)c1ccc(Cl)cc1	none
O=C(O)CCc1ccccc1OC(=O)c1ccccc1	none
CCc1cc2c(CN3CCN(C)CC3)cc(=O)oc2cc1O	TRPC4 act 51
COc1cc(C)c(S(=O)(=O)N2CCCC2)cc1C(C)C	Kir21 block -4.42
Cc1ccc(NC(=O)CNCC(c2ccccc2)N(C)C)cc1F (configuration not stated)	TRPC4 act 147
CC(C)(CO)C(O)C(=O)NCCC#N (configuration not stated)	none
Cc1nnc2sc(-c3ccncc3)nn12	none
NS(=O)(=O)c1ccc(CCNCc2cc(Br)ccc2OCc2ccccc2)cc1	Kir21 block -8.2
Cc1ccc(-n2cccc2C(=S)N=P(N(C)C)(N(C)C)N(C)C)cc1	Kir21 block -11.5
Brc1ccc(OCc2ccccc2)c(CNCC2CCCO2)c1 (configuration not stated)	TRPC4 inh -6
CCCCOC(=O)N1CCOCCOCCOCC1	Kir21 block -4.7
Clc1ccc2nc(N3CCNCC3)nc(-c3ccccc3)c2c1	TRPC4 act 102, Kir21 block -4.9
COc1ccc(N2CCN(c3cc(C)c4cccc(C)c4n3)CC2)cc1	none
CC1CN(C(=O)CCC(=O)NCCc2ccccc2)c2ccccc2O1 (configuration not stated)	none
CC(=O)c1ccc2c(c1)N(C)c1ccccc1S2	TRPC4 inh -6
Cc1n[nH]c(C)c1CNCc1c(C(=O)N2CCCCCCC2)nc2ccc(Cl)cn12	none
CCOc1ccc(CSC(=N)N)cc1[N+](=O)[O-]	TRPC4 act 77
Cc1[nH]n(-c2ncc(-c3ccccc3)s2)c(=O)c1C(c1ccc(Br)cc1)C(C#N)C#N (configuration not stated)	Kir21 block -5.63
CCOC(=O)C1CCCN(C(=O)CCCn2nnnc2CN2CCOCC2)C1 (configuration not stated)	TRPC4 potent 23
COc1ccc(CNCc2cn(-c3cccc(F)c3)nc2-c2ccc(C)o2)cc1	TRPC4 act 103
CCCCCCn1c(C(C)NC(=O)c2ccco2)nc2ccccc21 (configuration not stated)	Kir21 block -9.02
O=C(c1ccncc1)N1c2ccccc2Sc2ccccc21	TRPC4 potent 26
O=C(Oc1ccc(C(=S)N2CCC(O)CC2)cc1)c1ccc(Cl)cc1	none
CCN1CCN(c2cc(C)c3cc(NC(=O)c4cccc(OC)c4)ccc3n2)CC1	none
Cc1ccc(C(=O)Nc2ccc(N3CCCC3)cc2)cc1	none
Cc1cc(NS(C)(=O)=O)c(=O)n(Cc2c(F)cccc2Cl)c1	none
Cc1ccc(C2(O)CN(c3ccccc3C)C3=[N+]2CCS3)cc1 (configuration not stated)	TRPC4 act 106
S=c1[nH]nc(-c2ccc(Cl)cc2Cl)n1-c1ccccc1	none
COC(=O)c1cc([N+](=O)[O-])ccc1N1CCN(Cc2ccccc2)CC1	TRPC4 potent 11
N=c1c2c(-c3ccccc3)c(-c3ccccc3)n(Cc3ccco3)c2ncn1CCCN1CCOCC1	Kir21 block -7.1
COc1ccc(C(OCC(O)CNC(C)c2ccccc2)c2ccc(OC)cc2)cc1 (configuration not stated)	none
O=C(Cn1c(N2CCN(c3ccccc3)CC2)nc2ccccc21)c1ccccc1	none
Cn1c(=O)c2c(nc(CN3CCc4ccccc4C3)n2Cc2ccccc2F)n(C)c1=O	TRPC4 act 169
Cc1cccc(C)c1N1CCc2cn[nH]c21	TRPC4 inh -6
CCCCNCC1C(Oc2ccc(Cl)cc2)C(=O)N1c1ccccc1C (configuration not stated)	TRPC4 inh -6
Cc1ccccc1C1c2[nH]c3ccccc3c2C[C@H]2C(=O)N(C3CCN(Cc4ccccc4)CC3)CC(=O)N12 (some centres not stated)	TRPC4 act 48
O=c1c2ccccc2oc2ccc(NCCCn3ccnc3)cc12	none
CCCCN(C(=O)CCn1c(=O)oc2ccccc21)c1ccccc1	Kir21 block -8.2
CCc1cccc(NC(=O)CCCn2nc(CC)n3c(cc4occc43)c2=O)c1	Kir21 block -5
CCCn1c(NC(=O)c2cccc(S(=O)(=O)N3CCCC3)c2)nc2ccccc21	TRPC4 potent 43, TRPC4 inh -6
COc1ccc(N/C(C)=C2/C(=O)C(=O)N(CCO)C2c2ccc([N+](=O)[O-])cc2)cc1 (configuration not stated)	TRPC4 potent 137
CC1CC(C)CN(CCCNC(=O)CCC(=O)N2CC(C)Oc3ccccc32)C1 (configuration not stated)	TRPC4 act 53
CC(=O)c1c(C)[nH]c(C2=NNC(=NC(C)(C)C)SC2)c1C	none
O=C(CN1CCC(O)(c2cccc(F)c2)CC1)NCCc1c[nH]c2ccccc12	none
CCOc1ccccc1C1c2[nH]c3ccccc3c2C[C@H]2C(=O)N(C3CCN(Cc4ccccc4)CC3)CC(=O)N12 (some centres not stated)	none
Cc1nc(N2CCN(c3ccccn3)CC2)c2c(C)c(C(=O)N3CCN(c4ccccc4F)CC3)sc2n1	TRPC4 inh -9
COc1ccc(OC)c(CNc2nc3ccccc3n2CCN2CCCCC2)c1	none
C=CCS(=O)(=O)N1CCCC(N2CCN(c3ccccc3OC)CC2)C1 (configuration not stated)	none
Cc1nc2ccc(OC(=O)c3ccccc3)cc2s1	Kir21 block -4.8
Cc1ccc(NC(=O)CCC(=O)O)cc1F	none
Cc1cc2ccc3ccccc3c2cc1CN(C)C	Kir21 block -13
COc1ccc(C(=O)C2CCCN(Cc3cccn3-c3nccs3)C2)cc1F (configuration not stated)	none
